# Laboratory results as given in paper PMC8322834 (Biochemistry, 2020).
# Entries after “also recorded” stand apart in the source; their conditions may differ. Non-standard residues stand in square brackets, D forms with d. Residues, ends and D or L forms follow the SMILES beside them. *: point of attachment. X1 = N=c1ccc2c(-c3ccc(C(=O)NCCCCCN4C(=O)CC(*)C4=O)cc3C(=O)O)c3ccc(N)c(S(=O)(=O)O)c3oc-2c1S(=O)(=O)O
# Columns and labels:
# ADP-DnaK [1] = molecular target: T1, ADP-DnaK (Escherichia coli, UniProt P0A6Y8); test: steady-state fluorescence anisotropy, direct binding to ADP-DnaK; parameters: species or system E. coli; conditions: Q taken to be 1.0, Figure S3
# T1 sequence (P0A6Y8 whole entry): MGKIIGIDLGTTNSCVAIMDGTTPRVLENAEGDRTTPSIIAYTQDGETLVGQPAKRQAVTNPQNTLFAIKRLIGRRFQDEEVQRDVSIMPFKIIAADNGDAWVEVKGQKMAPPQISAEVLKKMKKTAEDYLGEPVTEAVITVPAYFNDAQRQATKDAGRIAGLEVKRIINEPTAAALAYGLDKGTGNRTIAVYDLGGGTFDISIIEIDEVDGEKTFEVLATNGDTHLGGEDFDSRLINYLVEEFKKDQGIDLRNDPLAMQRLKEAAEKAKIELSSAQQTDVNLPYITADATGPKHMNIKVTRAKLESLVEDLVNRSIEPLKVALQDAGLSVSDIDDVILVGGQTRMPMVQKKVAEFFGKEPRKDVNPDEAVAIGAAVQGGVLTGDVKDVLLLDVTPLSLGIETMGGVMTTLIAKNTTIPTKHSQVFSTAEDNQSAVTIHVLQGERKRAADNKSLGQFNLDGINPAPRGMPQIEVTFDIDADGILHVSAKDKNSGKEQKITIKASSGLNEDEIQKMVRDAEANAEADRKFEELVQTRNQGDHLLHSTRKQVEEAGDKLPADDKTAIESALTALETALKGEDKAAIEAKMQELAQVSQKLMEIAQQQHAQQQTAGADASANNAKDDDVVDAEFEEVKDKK
# DnaK/DnaJ/GrpE (K/J/E) = conditions: simple buffer conditions, 400 μM KLR-70, 30 °C, 1 hr
# ADP-DnaK [2] = molecular target: T1, ADP-DnaK; test: steady-state fluorescence anisotropy, competitive binding to ADP-DnaK; parameters: species or system E. coli
# [3] = far-UV circular dichroism; type: physicochemical; conditions: 1.3 mM HEPES (pH 7.0), room temperature
# In short: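 Test peptide at 20 μM in 1.3 mM HEPES pH 7.0, room temperature. Far-UV spectra recorded from 190 to 260 nm in 1 nm steps at 20 s/step. Each spectrum is the average of n = 2 independent experiments. Secondary structure was deconvoluted with CONTINLL.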
# [4] = tested on: wild-type E. coli (ATCC 25922) cells; type: cell-based; conditions: ATCC 25922, 18 h
# GroEL/ES = conditions: c.f. mix, purified GroEL (0.5 μM) / GroES (1.0 μM), 30 °C, 1 hr, Figure S5
# DnaK (ADP-state) = DnaK (ADP-state) (Escherichia coli, UniProt P0A6Y8); test: native gel electrophoresis; type: binding, E. coli
# Sequence of DnaK (ADP-state) (P0A6Y8 whole entry): as above
# In short: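 DnaK (5 μM) was incubated with test peptide (0–50 μM, independent samples) for 1 hr at 21.5 ± 0.5 °C. Native gels used 32 mM Tris-acetate pH 7.5 running buffer at 200 V for 5 hrs, water-cooled. DnaK band intensity profiles were fit to a sum of two Gaussians to build binding isotherms. KD1 is the mean of n = 3 independent experiments ± standard error.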
# [5] = tested on: nascent apoMb biosynthesis (cell-free transcription-translation); test: cell-free expression of apoMb; type: biochemical, E. coli; conditions: 37 °C, 20 min
SMILES,change in total fluorescence intensity in presence of ADP-DnaK (ADP-DnaK [1]),inhibition of K/J/E-mediated luciferase refolding (DnaK/DnaJ/GrpE (K/J/E)),Kd (ADP-DnaK [2]),secondary structure in solution [3],MIC [4],effect on GroEL/ES-mediated luciferase refolding (GroEL/ES),Kd (DnaK (ADP-state)),"effect on nascent apoMb expression ([5]; 150 μM peptide, Δtig S30 extract, pH 7.0, n = 3)","effect on nascent apoMb synthesis ([5]; 60 – 150 μM KLR-70, Δtig S30 extract, pH 7.0, n = 3)","effect on nascent apoMb synthesis ([5]; 200 – 400 μM KLR-70, Δtig S30 extract, pH 7.0, n = 3)",highest KLR-70 concentration not disrupting cell-free protein expression ([5]; Δtig E. coli cell-free system)
CC(C)C[C@H](NC(=O)[C@H](CCCCN)NC(=O)[C@H](CCCCN)NC(=O)CNC(=O)[C@H](CCCNC(=N)N)NC(=O)[C@@H](N)CCCNC(=N)N)C(=O)N[C@@H](CC(C)C)C(=O)N[C@@H](CC(C)C)C(=O)N[C@@H](CC(C)C)C(=O)N[C@@H](CC(C)C)C(=O)N[C@@H](CCCCN)C(=O)N[C@@H](CCCCN)C(=O)N[C@@H](CCCCN)C(=O)NCC(=O)N[C@@H](CSC1CC(=O)N(CCCCCNC(=O)c2ccc(-c3c4ccc(=N)c(S(=O)(=O)O)c-4oc4c(S(=O)(=O)O)c(N)ccc34)c(C(=O)O)c2)C1=O)C(=O)O (stereo partly drawn) [KLR-70-C-AF488] (H-RRGKKLLLLLKKKGC(X1)-OH; N-terminus and C-terminus assumed),no statistically significant changes in total fluorescence intensity,,,,,,,,,,
CC(C)C[C@H](NC(=O)[C@H](CCCCN)NC(=O)[C@H](CCCCN)NC(=O)CNC(=O)[C@H](CCCNC(=N)N)NC(=O)[C@@H](N)CCCNC(=N)N)C(=O)N[C@@H](CC(C)C)C(=O)N[C@@H](CC(C)C)C(=O)N[C@@H](CC(C)C)C(=O)N[C@@H](CC(C)C)C(=O)N[C@@H](CCCCN)C(=O)N[C@@H](CCCCN)C(=O)N[C@@H](CCCCN)C(=O)NCC(=O)O [KLR-70] (H-RRGKKLLLLLKKKG-OH),,fully inhibits K/J/E-mediated luciferase refolding,890 ± 390 nM,mostly unordered; also recorded: predominantly unstructured in solution,41 to 83 µg/mL,only weakly reduces the GroEL/ES-mediated refolding of luciferase,158 ± 73 nM,does not have any influence on apoMb production,nascent protein synthesis is not disrupted,Partial inhibition of protein expression,up to 150 μM
"CC[C@H](C)[C@H](NC(=O)[C@@H](CCCNC(=N)N)NC(=O)[C@H](CCCNC(=N)N)NC(=O)[C@@H]1CCCN1C(=O)[C@@H]1CCCN1C(=O)[C@H](CCCNC(=N)N)NC(=O)[C@@H]1CCCN1C(=O)[C@H](CCCNC(=N)N)NC(=O)[C@@H]1CCCN1C(=O)[C@H](CC(C)C)NC(=O)[C@H](Cc1ccc(O)cc1)NC(=O)[C@@H]1CCCN1C(=O)[C@@H]1CCCN1C(=O)[C@H](CCCCN)NC(=O)[C@H](CC(=O)O)NC(=O)[C@@H](N)C(C)C)C(=O)N[C@@H](Cc1ccc(O)cc1)C(=O)N[C@@H](CC(N)=O)C(=O)N[C@H](CCCNC(=N)N)C(N)=O [Onc112, reference compound] (H-VDKPPYLPRPRPPR[dR]IYN[dR]-NH2)",,,,,5 µg/mL,,,,,,
